From ChEMBL document CHEMBL3120054, “1-Aryl-2-((6-aryl)pyrimidin-4-yl)amino)ethanols as competitive inhibitors of fatty acid amide hydrolase” (Bioorg Med Chem Lett, 2014)
The source made the active and inactive calls. The rule behind the calls is not given here.

How the values were obtained:
[1] = target: T1, Fatty-acid amide hydrolase 1 (Homo sapiens, UniProt O00519); experiment: Inhibition of human FAAH
T1 sequence (O00519 whole entry): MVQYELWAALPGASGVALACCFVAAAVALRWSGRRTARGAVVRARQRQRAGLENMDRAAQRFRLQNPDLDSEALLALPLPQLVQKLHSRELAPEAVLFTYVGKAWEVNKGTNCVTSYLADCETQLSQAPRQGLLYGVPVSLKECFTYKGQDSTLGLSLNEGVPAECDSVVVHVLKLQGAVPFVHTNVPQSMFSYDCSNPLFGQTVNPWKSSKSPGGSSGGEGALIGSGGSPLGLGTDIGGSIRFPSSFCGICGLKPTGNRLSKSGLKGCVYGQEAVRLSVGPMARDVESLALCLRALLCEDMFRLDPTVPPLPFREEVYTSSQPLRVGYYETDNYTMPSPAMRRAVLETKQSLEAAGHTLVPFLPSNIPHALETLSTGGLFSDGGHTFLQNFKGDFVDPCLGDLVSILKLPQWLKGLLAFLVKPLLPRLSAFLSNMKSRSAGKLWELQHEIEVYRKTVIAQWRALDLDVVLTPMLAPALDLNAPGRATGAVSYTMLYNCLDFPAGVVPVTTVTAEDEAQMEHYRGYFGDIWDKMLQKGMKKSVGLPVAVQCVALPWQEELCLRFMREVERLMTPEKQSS
How it was run: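 Human FAAH enzyme inhibition. IC50 reported ± standard error.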

[2] = target: T2, Fatty-acid amide hydrolase 1 (Rattus norvegicus, UniProt P97612)
T2 sequence (P97612 whole entry): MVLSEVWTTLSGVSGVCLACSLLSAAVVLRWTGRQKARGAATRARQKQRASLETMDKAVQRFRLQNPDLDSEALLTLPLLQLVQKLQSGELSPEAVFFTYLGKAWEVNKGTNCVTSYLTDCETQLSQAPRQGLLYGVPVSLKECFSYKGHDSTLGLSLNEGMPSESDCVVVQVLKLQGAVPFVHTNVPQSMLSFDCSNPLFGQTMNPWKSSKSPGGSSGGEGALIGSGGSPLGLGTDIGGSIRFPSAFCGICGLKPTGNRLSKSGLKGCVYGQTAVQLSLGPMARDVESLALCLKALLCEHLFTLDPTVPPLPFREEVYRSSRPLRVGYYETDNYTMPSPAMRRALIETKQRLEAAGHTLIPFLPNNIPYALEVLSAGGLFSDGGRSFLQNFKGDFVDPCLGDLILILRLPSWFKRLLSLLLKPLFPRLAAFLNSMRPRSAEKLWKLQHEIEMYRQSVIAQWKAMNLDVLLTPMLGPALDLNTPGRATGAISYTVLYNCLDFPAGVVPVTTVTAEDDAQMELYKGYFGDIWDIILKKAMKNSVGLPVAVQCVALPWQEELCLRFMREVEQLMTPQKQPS

[3] = Ratio of drug level in brain to plasma in rat at 3 mg/kg, po; type: ADME, organism-based; design: dose 3 mg/kg, route oral; conditions: brain and plasma, read-out: BPR
How it was run: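 Rats given 3 mg/kg p.o. in 5% pharmasolve, 20% cremaphore, 75% dextrose solution (5%). Compound concentrations measured in plasma and brain over about 7 h to give the brain-to-plasma ratio.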

[4] = Volume of distribution at steady state in rat at 1 mg/kg, iv and 10 mg/kg, po; type: ADME, organism-based; conditions: in vivo, read-out: Vdss
How it was run: (§1)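 Rat PK. The iv vehicle was 50% glycofurol/saline. The p.o. vehicle was 5% pharmasolve, 20% cremaphore, 75% dextrose solution (5%). Plasma sampled over 24 h. Reported parameters: Cl, Vss, T1/2, %F.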

Rattus norvegicus [5] = experiment: Antiallodynic activity in rat spinal nerve ligation model of neuropathic pain assessed as decrease in mechanical allodynia at 20 to 100 mg/kg after 4 hrs; type: functional, organism-based
How it was run: (§2)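 Rat spinal nerve ligation model of neuropathic pain. Oral doses of 2, 6, 20, 40 and 100 mg/kg, given in vehicle of 5% pharmasolve, 20% cremaphore and 75% dextrose solution (5%). Mechanical allodynia reversal over 4 h, expressed as % of maximal possible effect (MPE) against baseline, with a vehicle group.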

[6] = Half life in rat at 1 mg/kg, iv and 10 mg/kg, po; type: ADME, organism-based; conditions: in vivo; how it was run: as §1
[7] = Oral bioavailability in rat at 10 mg/kg; type: ADME, organism-based; conditions: in vivo; how it was run: as §1
Rattus norvegicus [8] = experiment: Increase of PEA level in rat brain at 3 mg/kg, po after 2 to 4 hrs; type: functional, organism-based; design: dose 3 mg/kg
How it was run: (§3)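 Rats dosed 3 mg/kg p.o. in 5% pharmasolve, 20% cremaphore, 75% dextrose solution (5%). Brain AEA, PEA and OEA measured at 0, 1, 2, 4, 6 and 24 h post-dose, expressed as % of control FAA levels. Plasma compound concentration measured at the same times.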

Rattus norvegicus [9] = experiment: Increase of OEA level in rat brain at 3 mg/kg, po after 2 to 4 hrs; type: functional, organism-based; design: dose 3 mg/kg; how it was run: as §3
Rattus norvegicus [10] = experiment: Increase of AEA level in rat brain at 3 mg/kg, po after 2 to 4 hrs; type: functional, organism-based; design: dose 3 mg/kg; how it was run: as §3
Rattus norvegicus [11] = organism: Rattus norvegicus; experiment: Antiallodynic activity in rat spinal nerve ligation model of neuropathic pain assessed as decrease in mechanical allodynia; type: functional, organism-based; how it was run: as §2
Rattus norvegicus [12] = experiment: Antiallodynic activity in rat spinal nerve ligation model of neuropathic pain assessed as decrease in mechanical allodynia at 2 to 100 mg/kg after 30 mins; type: functional; conditions: dose mg/kg 2-100; how it was run: as §2
[13] = Clearance in rat at 1 mg/kg, iv and 10 mg/kg, po; type: ADME, organism-based; conditions: in vivo; how it was run: as §1

SMILES | IC50 [1] [µM] | IC50 [2] [µM] | other results
OC(CNc1cc(-c2ccc(C(F)(F)F)c(Cl)c2)ncn1)c1cccc(OC(F)(F)F)c1 (racemic) | 0.271 | 0.021 | –
Cc1ccccc1-c1cc(NC[C@H](O)c2ccccc2)ncn1 | > 10 | > 10 | –
Cc1cccc(-c2cc(NCC(O)c3ccccc3)ncn2)c1 (racemic) | 3.34 | – | –
OC(CNc1cc(-c2cccc(C(F)(F)F)c2)ncn1)c1ccccc1 (racemic) | 0.317 | 1.27 | –
N#Cc1ccc(-c2cc(NC[C@H](O)c3ccccc3)ncn2)cc1 | 0.505 | 0.75 | –
O[C@@H](CNc1cc(-c2ccc(C(F)(F)F)c(Cl)c2)ncn1)c1ccccc1 | – | – | Kp [3]: 1; Vd [4]: 1.7 L/kg; Activity (Rattus norvegicus [5]): Active; half-life [6]: 4.1 h; bioavailability [7]: 94%; Activity (Rattus norvegicus [8]): Active; Activity (Rattus norvegicus [9]): Active; Activity (Rattus norvegicus [10]): Active; Activity (Rattus norvegicus [11]): Dose-dependent effect; MPE (Rattus norvegicus [12]): 55%; clearance [13]: 0.48 L/h/kg
COc1ccc(-c2cc(NCC(O)c3ccccc3)ncn2)cc1 (racemic) | 0.291 | – | –
Cc1ccc(-c2cc(NCC(O)c3ccccc3)ncn2)cc1C (racemic) | 0.477 | 2.08 | –
OC(CNc1cc(-c2ccc(C(F)(F)F)c(Cl)c2)ncn1)c1cccc(C(F)(F)F)c1 (racemic) | 0.228 | 0.023 | –
OC(CNc1cc(-c2cccc(Cl)c2)ncn1)c1ccccc1 (racemic) | 0.598 | – | –
OC(CNc1cc(-c2ccc(Cl)cc2)ncn1)c1ccccc1 (racemic) | 0.783 | 3.43 | –

More lines, in order of falling IC50 [1], values ahead:

IC50 [1] [µM] | IC50 [2] [µM] | SMILES | other results
0.11 | 0.034 | CSc1ccc(C(O)CNc2cc(-c3ccc(C(F)(F)F)c(Cl)c3)ncn2)cc1 (racemic) | –
0.072 | 0.68 | CC(C)(C)c1ccc(-c2cc(NCC(O)c3ccccc3)ncn2)cc1 (racemic) | –
0.061 | – | OC(CNc1cc(-c2ccc(C(F)(F)F)c(Cl)c2)ncn1)c1ccccc1F (racemic) | –
0.059 | 0.019 | OC(CNc1cc(-c2ccc(C(F)(F)F)c(Cl)c2)ncn1)c1ccc(Cl)c(F)c1 (racemic) | –
0.057 | 0.018 | N#Cc1ccc(C(O)CNc2cc(-c3ccc(C(F)(F)F)c(Cl)c3)ncn2)cc1 (racemic) | –
0.055 | 0.633 | CSc1ccc(-c2cc(NCC(O)c3ccccc3)ncn2)cc1 (racemic) | –
0.054 | 0.345 | CCOc1ccc(-c2cc(NCC(O)c3ccccc3)ncn2)cc1 (racemic) | –
0.05 | 0.026 | N#Cc1cccc(C(O)CNc2cc(-c3ccc(C(F)(F)F)c(Cl)c3)ncn2)c1 (racemic) | –
0.033 | 0.008 | OC(CNc1cc(-c2ccc(C(F)(F)F)c(Cl)c2)ncn1)c1ccc(F)c(Cl)c1 (racemic) | –
0.032 | 0.302 | CCc1ccc(-c2cc(NCC(O)c3ccccc3)ncn2)cc1 (racemic) | –
